# Laboratory results from ChEMBL document CHEMBL4014344, “Discovery of the Soluble Guanylate Cyclase Stimulator Vericiguat (BAY 1021189) for the Treatment of Chronic Heart Failure” (J Med Chem, 2017).
# The source made the active and inactive calls. The rule behind the calls is not given here.
# Assays:
# [1] = test system: Rattus norvegicus; assay: Antihypertensive activity in L-NAME-treated renin transgenic rat co-expressing RenTG(mRRen2)27 assessed as reduction in osteopontin expression at 3 to 10 mg/kg administered qd via oral gavage up to 21 days; assay type: functional, organism-based
# How it was run: (§1)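 Male RenTG(mRRen2)27 rats, 8 weeks old, given L-NAME in drinking water (50 mg/L) throughout. Randomised to placebo (2 mL/kg qd, n = 20) or 3 and 10 mg/kg/day po by gavage qd (n = 15 per group). Tail-cuff blood pressure on day 0, 7, 14 and 21. Plasma taken at day 22 end. Unpaired t test, mean ± SEM.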
# [2] = target: T1, Guanylate cyclase soluble subunit alpha-1 (Rattus norvegicus) (UniProt P19686); assay: Stimulation of rat recombinant sGCalpha1 subunit expressed in CHO cells using alpha-[32P]GTP as substrate assessed as >=3 fold increase in [32P]cGMP formation after 10 mins by radioimmunoassay; assay type: cell-based
# T1 sequence (whole entry): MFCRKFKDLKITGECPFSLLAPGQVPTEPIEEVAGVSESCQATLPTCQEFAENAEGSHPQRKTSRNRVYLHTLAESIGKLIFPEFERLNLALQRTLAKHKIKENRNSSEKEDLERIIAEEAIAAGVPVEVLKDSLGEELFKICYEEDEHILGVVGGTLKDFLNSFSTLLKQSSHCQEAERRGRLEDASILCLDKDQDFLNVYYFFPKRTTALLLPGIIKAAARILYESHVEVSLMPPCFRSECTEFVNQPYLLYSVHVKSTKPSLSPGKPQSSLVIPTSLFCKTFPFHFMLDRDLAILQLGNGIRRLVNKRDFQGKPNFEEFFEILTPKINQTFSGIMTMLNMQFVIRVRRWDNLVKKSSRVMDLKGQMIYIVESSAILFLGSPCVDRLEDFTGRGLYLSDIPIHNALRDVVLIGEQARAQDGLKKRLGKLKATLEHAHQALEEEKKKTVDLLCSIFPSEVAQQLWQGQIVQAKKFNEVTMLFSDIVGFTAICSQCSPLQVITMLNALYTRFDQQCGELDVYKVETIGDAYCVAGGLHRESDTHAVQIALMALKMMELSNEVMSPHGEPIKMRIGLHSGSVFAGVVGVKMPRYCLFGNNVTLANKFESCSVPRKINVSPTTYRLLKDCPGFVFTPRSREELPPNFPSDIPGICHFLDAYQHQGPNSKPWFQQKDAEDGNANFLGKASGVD
# [3] = Clearance in rat hepatocytes at 1 uM up to 90 mins by LC-MS/MS analysis; assay type: ADME, cell-based, Hepatocyte
# How it was run: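 Rat hepatocytes at 1 × 10^6 viable cells/mL (trypan blue-corrected) in Williams' medium E, 1 μM substrate, MeCN ≤1%, 37 °C, pH 7.4. Sampled at 2−90 min, quenched with MeCN, analysed by LC-MS/MS.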
# [4] = test system: Heart; assay: Cardiotoxicity in Wistar rat assessed as effect on contractility administered for 20 mins; assay type: toxicity, tissue-based
# How it was run: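 Male Wistar rats (200−250 g) anesthetized with Narcoren 100 mg/kg ip. Excised heart Langendorff-perfused at constant flow 10 mL/min with Krebs−Henseleit buffer gassed with 95% O2/5% CO2. Values expressed as relative change from baseline before compound application.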
# [5] = target: T2, Cytochrome P450 3A4 (Homo sapiens, UniProt P08684); assay: Inhibition of human liver microsomes CYP3A4 using midazolam as substrate; assay type: ADME
# T2 sequence (P08684 whole entry): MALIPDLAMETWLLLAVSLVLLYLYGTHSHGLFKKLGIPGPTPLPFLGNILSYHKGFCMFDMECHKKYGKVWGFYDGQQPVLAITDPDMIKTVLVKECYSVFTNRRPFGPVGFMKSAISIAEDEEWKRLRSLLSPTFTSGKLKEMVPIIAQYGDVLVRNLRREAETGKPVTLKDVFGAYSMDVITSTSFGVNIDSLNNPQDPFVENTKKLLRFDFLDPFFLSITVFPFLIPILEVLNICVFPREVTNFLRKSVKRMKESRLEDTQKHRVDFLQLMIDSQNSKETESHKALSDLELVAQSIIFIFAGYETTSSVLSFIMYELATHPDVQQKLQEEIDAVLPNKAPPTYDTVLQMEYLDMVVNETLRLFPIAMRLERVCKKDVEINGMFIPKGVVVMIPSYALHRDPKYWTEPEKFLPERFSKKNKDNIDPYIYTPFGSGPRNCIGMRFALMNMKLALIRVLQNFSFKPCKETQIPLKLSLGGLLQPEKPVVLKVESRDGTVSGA
# [6] = test system: Saphenous artery; assay: Inhibition of phenylephrine-induced contractions in Chinchilla rabbit saphenous artery rings administered at the beginning of the last resting period of 28 mins; assay type: functional; conditions: Oryctolagus cuniculus
# [7] = target: T3, Cytochrome P450 2C8 (Homo sapiens, UniProt P10632); assay: Inhibition of human liver microsomes CYP2C8 using amodiaquine as substrate; assay type: ADME
# T3 sequence (P10632 whole entry): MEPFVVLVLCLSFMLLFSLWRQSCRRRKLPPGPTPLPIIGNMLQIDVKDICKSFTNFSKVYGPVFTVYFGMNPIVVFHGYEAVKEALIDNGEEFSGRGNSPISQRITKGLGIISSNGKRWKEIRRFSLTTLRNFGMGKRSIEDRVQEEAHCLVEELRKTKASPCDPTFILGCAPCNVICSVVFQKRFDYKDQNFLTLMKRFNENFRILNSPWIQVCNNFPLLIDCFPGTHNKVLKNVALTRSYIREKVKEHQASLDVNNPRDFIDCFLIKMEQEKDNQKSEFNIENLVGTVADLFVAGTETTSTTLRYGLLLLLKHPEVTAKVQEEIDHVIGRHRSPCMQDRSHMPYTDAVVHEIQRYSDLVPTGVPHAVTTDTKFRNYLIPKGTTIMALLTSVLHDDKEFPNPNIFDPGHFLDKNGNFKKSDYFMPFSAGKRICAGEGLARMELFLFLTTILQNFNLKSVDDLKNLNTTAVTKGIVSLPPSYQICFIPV
# [8] = target: Cytochrome P450 2C19 (Homo sapiens, UniProt P33261); assay: Inhibition of human liver microsomes CYP2C19 using S-mephenytoin as substrate; assay type: ADME
# Sequence of Cytochrome P450 2C19 (P33261 whole entry): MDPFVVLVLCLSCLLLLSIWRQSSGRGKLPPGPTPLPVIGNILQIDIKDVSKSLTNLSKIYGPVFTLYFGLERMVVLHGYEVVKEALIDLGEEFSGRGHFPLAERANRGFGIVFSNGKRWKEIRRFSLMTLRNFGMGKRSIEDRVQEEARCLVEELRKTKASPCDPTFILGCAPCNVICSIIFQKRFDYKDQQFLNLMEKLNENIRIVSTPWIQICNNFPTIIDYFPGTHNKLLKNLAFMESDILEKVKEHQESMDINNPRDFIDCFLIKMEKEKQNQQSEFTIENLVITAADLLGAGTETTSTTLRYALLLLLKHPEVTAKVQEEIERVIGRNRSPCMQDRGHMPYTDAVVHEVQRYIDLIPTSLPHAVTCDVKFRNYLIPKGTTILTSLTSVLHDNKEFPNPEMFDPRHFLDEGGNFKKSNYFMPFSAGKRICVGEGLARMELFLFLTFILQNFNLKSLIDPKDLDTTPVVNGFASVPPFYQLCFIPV
# [9] = test system: Artery; assay: Inhibition of U46619-induced contractions in porcine coronary artery rings; assay type: functional; conditions: Sus scrofa
# [10] = target: T2, Cytochrome P450 3A4; assay: Inhibition of human liver microsomes CYP3A4 using testosterone as substrate; assay type: ADME
# [11] = Inhibition of phenylephrine-induced contractions in dog femoral vein after 15 to 20 mins post phenylephrine-induced contraction; assay type: functional, tissue-based, Canis lupus familiaris
# [12] = test system: Rattus norvegicus; assay: Antihypertensive activity in L-NAME-treated renin transgenic rat co-expressing RenTG(mRRen2)27 assessed as reduction in systolic blood pressure increase at 3 to 10 mg/kg, administered qd via oral gavage up to 21 days; assay type: functional, organism-based; how it was run: as §1
# [13] = Oral bioavailability in Beagle dog administered via oral gavage after 24 hrs by LC-MS analysis; assay type: ADME, organism-based, Canis lupus familiaris; conditions: in vivo
# How it was run: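 Male Wistar rats and female beagle dogs. iv in plasma/DMSO (rat) or H2O/PEG 400/EtOH (dog). Oral gavage in H2O/PEG 400/EtOH for both. Rats jugular-catheterised ≥1 d before dosing. Usually >10 blood samples, at least two after 24 h. Plasma quantified by LC-MS with internal standard. CL, t1/2, Vss and F calculated from plasma curves. Blood clearance via blood/plasma ratio (20 min blood incubation).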
# [14] = target: T4, Cytochrome P450 2B6 (Homo sapiens, UniProt P20813); assay: Inhibition of human liver microsomes CYP2B6 using bupropion as substrate; assay type: ADME
# T4 sequence (P20813 whole entry): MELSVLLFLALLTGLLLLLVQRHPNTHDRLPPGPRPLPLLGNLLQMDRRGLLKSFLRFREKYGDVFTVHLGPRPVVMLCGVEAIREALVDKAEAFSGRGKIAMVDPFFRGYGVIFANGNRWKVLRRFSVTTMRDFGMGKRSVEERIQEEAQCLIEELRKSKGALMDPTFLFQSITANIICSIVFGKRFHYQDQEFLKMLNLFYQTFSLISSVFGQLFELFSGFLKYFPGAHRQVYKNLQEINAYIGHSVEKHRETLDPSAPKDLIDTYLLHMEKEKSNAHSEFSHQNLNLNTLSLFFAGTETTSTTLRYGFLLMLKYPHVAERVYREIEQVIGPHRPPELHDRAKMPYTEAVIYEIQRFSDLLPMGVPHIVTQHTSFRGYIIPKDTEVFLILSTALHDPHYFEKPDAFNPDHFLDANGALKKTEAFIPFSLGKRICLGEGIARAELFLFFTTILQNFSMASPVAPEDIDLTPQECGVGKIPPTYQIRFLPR
smiles,measurement,setting,value
COC(=O)Nc1c(N)nc(-c2nn(Cc3ccccc3F)c3ncc(F)cc23)nc1N [VERICIGUAT],Activity,[1],Active
same,MEC,[2],0.3 µM
same,CLhep predicted at 1 µM,[3],1.67 mL/min/kg
same,Activity,[4],Non-Toxic
same,IC50,[5],> 50 µM
same,IC50,[6],0.798 µM
same,IC50,[7],> 50 µM
same,IC50,[8],> 50 µM
same,IC50,[9],0.956 µM
same,IC50,[10],> 50 µM
same,IC50,[11],3.07 µM
same,Activity,[12],Active
same,bioavailability,[13],75%
same,IC50,[14],> 50 µM
